KLK5 inh: inhibitors of human kallikrein 5; Q9Y337; recombinant hK5, fluorogenic AMC substrate cleavage; inhibition, % at 5 µM; actives 0.59% (n = 210,000); AID 873;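 active means inhibition of 40% or more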;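 further: 0% = enzyme controls without compound and 100% = no-enzyme blanks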
Furin inh: blocks human furin protease activity | P09958 | purified furin, fluorogenic substrate cleavage | inhibition, % at 20 µM or 30 µM | actives 0.061% (n = 220,000) | AID 463115; in the data active means inhibition above about 25%
Target sequence (P09958 108-714 limits assumed): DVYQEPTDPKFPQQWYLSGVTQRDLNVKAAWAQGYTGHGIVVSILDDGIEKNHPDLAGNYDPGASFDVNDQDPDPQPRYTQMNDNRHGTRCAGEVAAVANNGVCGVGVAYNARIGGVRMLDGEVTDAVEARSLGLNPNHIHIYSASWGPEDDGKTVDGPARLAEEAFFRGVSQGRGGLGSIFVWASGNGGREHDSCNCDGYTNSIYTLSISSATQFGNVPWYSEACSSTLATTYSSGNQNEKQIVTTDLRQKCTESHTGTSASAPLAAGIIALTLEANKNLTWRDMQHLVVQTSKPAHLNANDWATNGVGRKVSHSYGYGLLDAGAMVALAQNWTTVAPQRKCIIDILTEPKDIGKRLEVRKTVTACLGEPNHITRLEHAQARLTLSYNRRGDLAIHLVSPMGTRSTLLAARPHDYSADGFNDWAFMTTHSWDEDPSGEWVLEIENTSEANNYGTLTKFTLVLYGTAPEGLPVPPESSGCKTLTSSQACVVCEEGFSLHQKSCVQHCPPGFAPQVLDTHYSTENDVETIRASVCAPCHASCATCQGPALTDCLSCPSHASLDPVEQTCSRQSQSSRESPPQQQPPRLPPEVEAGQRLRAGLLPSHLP
FXIIa inh 1536: blocks human coagulation factor XIIa protease activity; P00748; purified FXIIa, Boc-QGR-AMC fluorogenic substrate, 2 h; inhibition, % at 5 µM; actives 0.3% (n = 220,000); AID 800; in the data active means inhibition above about 40%;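 further: 0% = enzyme with no compound and 100% = blank without enzyme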
FXIa inh: blocks human coagulation factor XIa protease activity; AID 798; purified FXIa, Boc-Glu-Ala-Arg-AMC fluorogenic substrate; inhibition, % at 5 µM; actives 0.14% (n = 220,000); P03951;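 active means inhibition of at least 40%; inactive means inhibition below 40%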;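 further: fluorescence of freed AMC excited at 355 nm; 0% = enzyme without compound and 100% = no enzyme blank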
m-calpain inh: calpain II (pig) inhibition; purified calpain II, fluorogenic peptide substrate, 30 min; inhibition, % at 16 µM; actives 0.37% (n = 220,000);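 active means inhibition above about 50%, limit read from the data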
thrombin 1536: blocks human thrombin protease activity; P00734; alpha-thrombin, Boc-VPR-AMC fluorogenic substrate cleavage; inhibition, % at 5 µM; actives 0.26% (n = 220,000);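 active means inhibition at or above 40%; inactive means inhibition below 40%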;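 further: 0% = enzyme with no compound and 100% = wells without enzyme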
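Material: Human alpha-thrombin protein | Buffer or medium: pH 7.5 Tris-saline with Tween 20 | Reagent: Boc-VPR-AMC substrate, 15 µM final | Schedule: Reaction at ambient temperature | Detection: AMC fluorescence at 355 nm excitation and 460 nm emission | Evaluation: Percent inhibition scaled between no-compound controls and no-enzyme blanks | Controls: no-compound enzyme wells and no-enzyme blanks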
An asterisk follows results filed as active; . = not tested or not shown. Hits are enriched below; roughly 1.4% of the tested compounds scored in any of these assays.

SMILES | KLK5 inh | Furin inh | FXIIa inh 1536 | FXIa inh | m-calpain inh | thrombin 1536
Cc1ccc(C)c(-n2[nH]c3c4c(ccc3c2=O)C(=O)c2ccccc2C4=O)c1 | -10 | -16 | 5 | 3 | -20 | -2
COC(=O)c1ccc(Cn2nc(C)c(Cl)c2C)o1 | 2 | 29* | 12 | 16 | 1 | 4
COc1ccccc1-c1nnc(NC(=O)C(C)SC2=NCCS2)s1 (stereo unspecified) | 53* | -24 | 6 | 4 | -15 | 15
CNC(=S)N1CCN(c2c(F)cc3c(=O)c(C(=O)O)cn(C4CC4)c3c2OC)CC1C (stereo unspecified) | -32 | -13 | 10 | 2 | -195 | 0
Cc1sc(NC(=O)c2ccco2)c(CN2CCN(c3ccc(F)cc3)CC2)c1C | -16 | -21 | 57* | 30 | -50 | 2
O=C(Nc1nc(COc2ccccc2)cs1)C12CC3CC(CC(C3)C1)C2 | 9 | -10 | 5 | -4 | 58* | -3
COC(=O)c1ccccc1NC(=O)Nc1cc(C)ccn1 | 23 | -6 | 41* | 31 | 13 | 32
Cc1cc(NS(=O)(=O)c2ccc(NC(=O)CSc3nnc(-c4ccco4)n3N)cc2)nc(C)n1 | 29 | -11 | -8 | -8 | 32 | 62*
Cn1c(=O)cc(OCC(=O)NC2CCCCC2)c2ccccc21 | -15 | 0 | 8 | 13 | 0 | 8
Cc1ccc(C(=O)C(NC(=O)c2ccco2)N2CCOCC2)cc1 (stereo unspecified) | 44* | -18 | -2 | -2 | -21 | 15
COc1ccc2[nH]c3c(NCCCN4CCCC4=O)ncnc3c2c1 | 54* | -11 | -5 | 1 | -447 | 0
Cc1ccc(NC(=O)c2cc(=O)c3ccccc3o2)cc1 | -8 | -21 | 15 | 5 | -4 | 2
NNC(=O)c1ccc(CN2CCCCC2)o1 | . | -22 | 5 | -2 | 1 | 0
O=C1/C(=C/c2ccco2)SC(=S)N1CC1CCCO1 (stereo unspecified) | 11 | -18 | 0 | -5 | 21 | -6
CCCCN1C(=O)CC(Nc2ccc(CC)cc2)C1=O (stereo unspecified) | 1 | 1 | 13 | 0 | -26 | 0
CCCCn1c(SCC(=O)Nc2cc(C)on2)nc2ccsc2c1=O | 8 | -13 | -1 | -10 | 10 | -4
Cc1ccc(S(=O)(=O)NCCCN2CCOCC2)cc1C | -2 | -27 | 9 | 4 | -14 | -2
Oc1ccccc1N=Nc1ccccc1O | -9 | -17 | 5 | -2 | 68* | -6
CCc1cccc(NC(=O)CSC2=NS(=O)(=O)c3ccccc32)c1 | 0 | -20 | 7 | -1 | -7 | -2
CCOc1ccc(NC(=O)CCSc2ccc3ccccc3n2)cc1 | -8 | -22 | 0 | -4 | 22 | -4
COc1ccc(NC(=O)CSc2nncn2C)cc1OC | -7 | 27* | 14 | 5 | -13 | 7
CS(=O)(=O)N(CC(=O)NCc1ccccc1)C1CCCCC1 | -8 | -12 | 16 | 6 | -17 | 0
CCN(CC)C(=O)CSc1nc2ccccc2c(=O)n1CC | 88* | -9 | 17 | 5 | -3 | 22
COC(=O)CCC(=O)Nc1nnc(C(F)(F)F)s1 | -2 | -20 | 14 | -1 | 2 | 1
COc1cccc(C(=O)Nc2cc(C(=O)NCCc3ccccc3)ccc2Cl)c1 | -1 | -18 | 11 | 4 | -10 | -4
SMILES | KLK5 inh | Furin inh | FXIIa inh 1536 | FXIa inh | m-calpain inh | thrombin 1536
O=C(NCc1ccccc1)NC(=O)c1ccccc1 | -6 | -22 | 7 | 1 | -12 | 2
CCOc1ccc(NC(=O)Nc2cc(OCC(F)(F)F)cc(OCC(F)(F)F)c2)cc1 | -8 | -19 | 11 | -1 | -4 | -7
C=CCN(Cc1nc(-c2cc(OC)ccc2OC)oc1C)C1CCS(=O)(=O)C1 (stereo unspecified) | -3 | -44 | 6 | -3 | -71 | -2
CCOc1ccc2[nH]c(=O)c(C(c3nnnn3C3CCCCC3)N3CCN(C)CC3)cc2c1 (stereo unspecified) | -32 | -32 | 48* | 36 | -88 | 2
CCN(CC)S(=O)(=O)c1cc(NS(=O)(=O)c2cccc(C(=O)O)c2)ccc1C | 5 | -20 | 14 | 4 | -4 | 3
CC(C)C(NC(=O)CNC(=O)OC(C)(C)C)C(=O)NCc1ccc(Cl)cc1 (stereo unspecified) | -6 | -4 | 3 | -2 | -33 | -10
COc1cc(/C=N/NC(=O)c2ccc(CN3C(=O)c4cccc5cccc3c45)cc2)cc(OC)c1O | 24 | -3 | 27 | 50* | -56 | 13
Cc1ccc2c(COn3nnc4ccc(S(=O)(=O)N(C)C)cc43)cc(=O)oc2c1C | -30 | -11 | 7 | -17 | -49 | -2
CCc1ccc(OCc2n[nH]c(=S)n2Cc2ccccc2)cc1 | -4 | -12 | 6 | -4 | 54* | -8

Screening results from PubChem.
